The results in this text go back to ChEMBL document CHEMBL1629686, “Substrate selectivity and a novel role in inhibitor discrimination by residue 237 in the KPC-2 beta-lactamase” (Antimicrob Agents Chemother, 2010).

Values after ≈ are worked out from the molar mass of the structure shown.

Assay [1] deals with Escherichia coli. Description: Antimicrobial activity against Escherichia coli DH10B harboring plasmid pBR322-catI carrying beta-lactamase KPC-2 by agar dilution method in presence of beta-lactamase inhibitor clavulanic acid. In kind it is functional. The following applies: K-12 DH10B. (Agar dilution tests growth on a series of plates holding different concentrations.)
Assay [2] relates to Escherichia coli. Description: Antimicrobial activity against Escherichia coli DH10B harboring plasmid pBC SK(+) carrying wild type beta-lactamase KPC-2 by agar dilution method in presence of beta-lactamase inhibitor clavulanic acid. In kind it is functional. The following applies: K-12 DH10B. The essentials: (§1)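 LB agar dilution MICs by CLSI criteria, applied with a Steers replicator. […] Hosts were E. coli DH10B carrying pBC SK(+) with wild-type blaKPC-2 or a position 237 variant.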

For assay [3], the system named is Escherichia coli. Description: Antimicrobial activity against Escherichia coli DH10B harboring plasmid pBC SK(+) carrying wild type beta-lactamase KPC-2 by agar dilution method in presence of beta-lactamase inhibitor Sulbactam. In kind it is functional. The following applies: K-12 DH10B. The gist of the method:
as §1

For assay [4], the system named is Escherichia coli. Description: Antimicrobial activity against Escherichia coli DH10B harboring beta-lactamase KPC-2 T237A mutant by agar dilution method in presence of beta-lactamase inhibitor clavulanic acid. In kind it is functional. The following applies: K-12 DH10B. The essentials: as §1
Assay [5] concerns Escherichia coli. Description: Antimicrobial activity against Escherichia coli DH10B harboring beta-lactamase KPC-2 T237A mutant by agar dilution method in presence of beta-lactamase inhibitor Sulbactam. The following applies: K-12 DH10B. In kind it is functional. The gist of the method: as §1
Assay [6] deals with Escherichia coli. Description: Antimicrobial activity against Escherichia coli DH10B harboring beta-lactamase KPC-2 T237L mutant by agar dilution method in presence of beta-lactamase inhibitor clavulanic acid. In kind it is functional. The following applies: K-12 DH10B. The essentials:
as §1

Assay [7] relates to Escherichia coli. Description: Antimicrobial activity against Escherichia coli DH10B harboring beta-lactamase KPC-2 T237M mutant by agar dilution method in presence of beta-lactamase inhibitor Sulbactam. The following applies: K-12 DH10B. In kind it is functional. The essentials: as §1
The test system of assay [8] is Escherichia coli. Description: Antimicrobial activity against Escherichia coli DH10B harboring beta-lactamase KPC-2 T237V mutant by agar dilution method in presence of beta-lactamase inhibitor clavulanic acid. In kind it is functional. The following applies: K-12 DH10B. The essentials:
as §1

Assay [9] deals with Escherichia coli. Description: Antimicrobial activity against Escherichia coli DH10B harboring beta-lactamase KPC-2 T237W mutant by agar dilution method in presence of beta-lactamase inhibitor clavulanic acid. The following applies: K-12 DH10B. In kind it is functional. The gist of the method:
(§2)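 LB agar dilution MICs per CLSI criteria, inoculated with a Steers replicator. […] Strains: E. coli DH10B alone, DH10B carrying empty pBC SK(+), or DH10B carrying pBC SK(+)-blaKPC-2 position 237 variants made by site-saturation mutagenesis and confirmed by sequencing. Plasmid selection used 20 mg/liter chloramphenicol.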

Assay [10] relates to Escherichia coli. Description: Antimicrobial activity against Escherichia coli DH10B harboring beta-lactamase KPC-2 T237C mutant by agar dilution method in presence of beta-lactamase inhibitor clavulanic acid. The following applies: K-12 DH10B. In kind it is functional. The gist of the method:
as §2

The test system of assay [11] is Escherichia coli. Description: Antimicrobial activity against Escherichia coli DH10B harboring beta-lactamase KPC-2 T237C mutant by agar dilution method in presence of beta-lactamase inhibitor Sulbactam. In kind it is functional. The following applies: K-12 DH10B. The gist of the method: as §2
The test system of assay [12] is Escherichia coli. Description: Antimicrobial activity against Escherichia coli DH10B harboring beta-lactamase KPC-2 T237P mutant by agar dilution method in presence of beta-lactamase inhibitor clavulanic acid. In kind it is functional. The following applies: K-12 DH10B. The essentials:
as §2

Assay [13] has as its system Escherichia coli. Description: Antimicrobial activity against Escherichia coli DH10B harboring beta-lactamase KPC-2 T237Q mutant by agar dilution method in presence of beta-lactamase inhibitor Sulbactam. In kind it is functional. The following applies: K-12 DH10B. The essentials:
as §1

Assay [14] deals with Escherichia coli. Description: Antimicrobial activity against Escherichia coli DH10B harboring beta-lactamase KPC-2 T237S mutant by agar dilution method in presence of beta-lactamase inhibitor Sulbactam. In kind it is functional. The following applies: K-12 DH10B. The essentials:
as §1

Assay [15] deals with Escherichia coli. Description: Antimicrobial activity against Escherichia coli DH10B harboring beta-lactamase KPC-2 T237D mutant by agar dilution method in presence of beta-lactamase inhibitor clavulanic acid. In kind it is functional. The following applies: K-12 DH10B. The gist of the method:
as §1

The test system of assay [16] is Escherichia coli. Description: Antimicrobial activity against Escherichia coli DH10B harboring beta-lactamase KPC-2 T237H mutant by agar dilution method in presence of beta-lactamase inhibitor clavulanic acid. In kind it is functional. The following applies: K-12 DH10B. The gist of the method:
as §1

The subject of assay [17] is Escherichia coli. Description: Antimicrobial activity against Escherichia coli DH10B harboring beta-lactamase KPC-2 T237K mutant by agar dilution method in presence of beta-lactamase inhibitor clavulanic acid. In kind it is functional. The following applies: K-12 DH10B. The essentials: as §2
In assay [18] the test system is Escherichia coli. Description: Antimicrobial activity against Escherichia coli DH10B harboring beta-lactamase KPC-2 T237K mutant by agar dilution method in presence of beta-lactamase inhibitor Sulbactam. The following applies: K-12 DH10B. In kind it is functional. The gist of the method: as §1
Assay [19] concerns Escherichia coli. Description: Antimicrobial activity against Escherichia coli DH10B harboring beta-lactamase KPC-2 T237R mutant by agar dilution method in presence of beta-lactamase inhibitor clavulanic acid. In kind it is functional. The following applies: K-12 DH10B. The essentials:
as §2

For assay [20], the system named is Escherichia coli. Description: Antimicrobial activity against Escherichia coli DH10B harboring plasmid […] by agar dilution method in presence of beta-lactamase inhibitor clavulanic acid. In kind it is functional. The following applies: K-12 DH10B. The gist of the method:
as §2

For assay [21], the system named is Klebsiella pneumoniae. Description: microbe, parasite or virus in culture. The following applies: 1534.
In assay [22] the test system is Klebsiella pneumoniae. Description: microbe, parasite or virus in culture. The following applies: 1534. This is another data set of the same source.
Assay [23] concerns Klebsiella pneumoniae. Description: Activity of Klebsiella pneumoniae 1534 beta-lactamase KPC-2 T237A mutant by spectrophotometric analysis. The essentials:
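Purified KPC-2 variant enzymes (periplasmic lysate from E. coli, preparative isoelectric focusing). Hydrolysis followed by diode-array spectrophotometry in 10 mM PBS, pH 7.4, room temperature. Enzyme at 10 nM with substrate in molar excess for pseudo-first-order conditions. Vmax and Km came from a nonlinear least-squares Michaelis-Menten fit.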

Assay [24] concerns Escherichia coli. Description: Antimicrobial activity against Escherichia coli DH10B harboring plasmid pBC SK(+) carrying wild type beta-lactamase KPC-2 by agar dilution method in presence of beta-lactamase inhibitor Tazobactam. In kind it is functional. The following applies: K-12 DH10B. The gist of the method:
(§3)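 LB agar dilution MICs by CLSI criteria, inoculated with a Steers replicator. […] Strains were E. coli DH10B with or without pBC SK(+) carrying wild-type blaKPC-2 or a position 237 variant.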

For assay [25], the system named is Escherichia coli. Description: Antimicrobial activity against Escherichia coli DH10B harboring beta-lactamase KPC-2 T237L mutant by agar dilution method in presence of beta-lactamase inhibitor Tazobactam. In kind it is functional. The following applies: K-12 DH10B. The gist of the method:
as §3

Assay [26] has as its system Escherichia coli. Description: Antimicrobial activity against Escherichia coli DH10B harboring beta-lactamase KPC-2 T237M mutant by agar dilution method in presence of beta-lactamase inhibitor Tazobactam. In kind it is functional. The following applies: K-12 DH10B. The gist of the method: as §3
For assay [27], the system named is Escherichia coli. Description: Antimicrobial activity against Escherichia coli DH10B harboring beta-lactamase KPC-2 T237V mutant by agar dilution method in presence of beta-lactamase inhibitor Tazobactam. In kind it is functional. The following applies: K-12 DH10B. The essentials:
as §3

The test system of assay [28] is Escherichia coli. Description: Antimicrobial activity against Escherichia coli DH10B harboring beta-lactamase KPC-2 T237Y mutant by agar dilution method in presence of beta-lactamase inhibitor Tazobactam. The following applies: K-12 DH10B. In kind it is functional. The essentials:
as §3

Assay [29] relates to Escherichia coli. Description: Antimicrobial activity against Escherichia coli DH10B harboring beta-lactamase KPC-2 T237N mutant by agar dilution method in presence of beta-lactamase inhibitor Tazobactam. In kind it is functional. The following applies: K-12 DH10B. The essentials:
as §3

The test system of assay [30] is Escherichia coli. Description: Antimicrobial activity against Escherichia coli DH10B harboring beta-lactamase KPC-2 T237Q mutant by agar dilution method in presence of beta-lactamase inhibitor Tazobactam. In kind it is functional. The following applies: K-12 DH10B. The gist of the method: as §3
In assay [31] the test system is Escherichia coli. Description: Antimicrobial activity against Escherichia coli DH10B harboring beta-lactamase KPC-2 T237E mutant by agar dilution method in presence of beta-lactamase inhibitor Tazobactam. In kind it is functional. The following applies: K-12 DH10B. The essentials: as §3
The subject of assay [32] is Escherichia coli. Description: Antimicrobial activity against Escherichia coli DH10B harboring beta-lactamase KPC-2 T237H mutant by agar dilution method in presence of beta-lactamase inhibitor Tazobactam. In kind it is functional. The following applies: K-12 DH10B. The gist of the method: as §3
Assay [33] concerns Escherichia coli. Description: Antimicrobial activity against Escherichia coli DH10B harboring beta-lactamase KPC-2 T237K mutant by agar dilution method in presence of beta-lactamase inhibitor Tazobactam. In kind it is functional. The following applies: K-12 DH10B. The gist of the method: as §3
Assay [34] relates to Escherichia coli. Description: Antimicrobial activity against Escherichia coli DH10B harboring beta-lactamase KPC-2 T237R mutant by agar dilution method in presence of beta-lactamase inhibitor Tazobactam. In kind it is functional. The following applies: K-12 DH10B. The gist of the method:
as §3

The test system of assay [35] is Escherichia coli. Description: Antimicrobial activity against Escherichia coli DH10B by agar dilution method in presence of beta-lactamase inhibitor Tazobactam. In kind it is functional. The following applies: K-12 DH10B. The gist of the method:
as §3

Take `CC1(C)S[C@@H]2[C@H](NC(=O)[C@H](N)c3ccccc3)C(=O)N2[C@H]1C(=O)O` [AMPICILLIN]: the MIC in the assay on Escherichia coli [1] was found to be 32 µg/mL; with Escherichia coli [2], 4 µg/mL; with Escherichia coli [3] it was 128 µg/mL; in the assay with Escherichia coli [4], 8 µg/mL; with Escherichia coli [5], 64 µg/mL; in the assay on Escherichia coli [6] it was 8 µg/mL. Further, the MIC was 16 µg/mL in the assay with Escherichia coli [7]; 8 µg/mL in the assay with Escherichia coli [8]; 1 µg/mL in the assay with Escherichia coli [9]; 1 µg/mL with Escherichia coli [10]; 1 µg/mL in the assay on Escherichia coli [11]; 1 µg/mL in the assay with Escherichia coli [12]. In addition, the MIC is 64 µg/mL with Escherichia coli [13]; 128 µg/mL with Escherichia coli [14]; 8 µg/mL in the assay on Escherichia coli [15]; 4 µg/mL with Escherichia coli [16]; 1 µg/mL in the assay on Escherichia coli [17]; 4 µg/mL in the assay on Escherichia coli [18]. The MIC in the assay with Escherichia coli [19] stood at 1 µg/mL; with Escherichia coli [20], 1 µg/mL; against Klebsiella pneumoniae [21], 32 µg/mL (≈ 91.6 µM); in the assay on Klebsiella pneumoniae [22] it was 512 µg/mL (≈ 1470 µM).
For the compound `CCN1CCN(C(=O)N[C@@H](C(=O)N[C@@H]2C(=O)N3[C@@H]2SC(C)(C)[C@@H]3C(=O)O)c2ccccc2)C(=O)C1=O` [PIPERACILLIN], the Km with Klebsiella pneumoniae [23] was 12 µM. Further, the kcat in the assay on Klebsiella pneumoniae [23] was 42 s⁻¹. Further, the MIC is 8 µg/mL in the assay on Escherichia coli [24]; 2 µg/mL in the assay with Escherichia coli [25]; 2 µg/mL in the assay on Escherichia coli [26]; 2 µg/mL in the assay with Escherichia coli [27]; 0.5 µg/mL in the assay with Escherichia coli [28]; 1 µg/mL in the assay with Escherichia coli [29]. Also, the MIC was 4 µg/mL in the assay with Escherichia coli [30]; 0.5 µg/mL with Escherichia coli [31]; 1 µg/mL in the assay with Escherichia coli [32]; 0.5 µg/mL in the assay on Escherichia coli [33]; 0.5 µg/mL in the assay with Escherichia coli [34]; 0.5 µg/mL with Escherichia coli [35].

As a reminder, the Km is the substrate concentration at which the rate is half of its maximum. As usually defined, the kcat is the maximal rate divided by the concentration of active sites.
